PubChem BioAssay AID588761 (Johns Hopkins Ion Channel Center, 2011)
Activity calls are given as the source filed them.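 The calls were made as follows: active = peak block of the KCNQ2 potassium channel above 30% at any tested dose, with a fitted dose response curve; inactive = no channel block at any dose, or no curve.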

molecular target: Potassium voltage-gated channel subfamily KQT member 2 (Rattus norvegicus) (UniProt O88943); assay: rat KCNQ2 channel inhibition, SAR follow-up, selectivity assay for KCNK9 inhibitor project, cell-based, FluxOR thallium flux, CRC (AID 588761); conditions: KCNQ2-expressing cells; series mostly up to 30 µM
Sequence (O88943 whole entry, looked up): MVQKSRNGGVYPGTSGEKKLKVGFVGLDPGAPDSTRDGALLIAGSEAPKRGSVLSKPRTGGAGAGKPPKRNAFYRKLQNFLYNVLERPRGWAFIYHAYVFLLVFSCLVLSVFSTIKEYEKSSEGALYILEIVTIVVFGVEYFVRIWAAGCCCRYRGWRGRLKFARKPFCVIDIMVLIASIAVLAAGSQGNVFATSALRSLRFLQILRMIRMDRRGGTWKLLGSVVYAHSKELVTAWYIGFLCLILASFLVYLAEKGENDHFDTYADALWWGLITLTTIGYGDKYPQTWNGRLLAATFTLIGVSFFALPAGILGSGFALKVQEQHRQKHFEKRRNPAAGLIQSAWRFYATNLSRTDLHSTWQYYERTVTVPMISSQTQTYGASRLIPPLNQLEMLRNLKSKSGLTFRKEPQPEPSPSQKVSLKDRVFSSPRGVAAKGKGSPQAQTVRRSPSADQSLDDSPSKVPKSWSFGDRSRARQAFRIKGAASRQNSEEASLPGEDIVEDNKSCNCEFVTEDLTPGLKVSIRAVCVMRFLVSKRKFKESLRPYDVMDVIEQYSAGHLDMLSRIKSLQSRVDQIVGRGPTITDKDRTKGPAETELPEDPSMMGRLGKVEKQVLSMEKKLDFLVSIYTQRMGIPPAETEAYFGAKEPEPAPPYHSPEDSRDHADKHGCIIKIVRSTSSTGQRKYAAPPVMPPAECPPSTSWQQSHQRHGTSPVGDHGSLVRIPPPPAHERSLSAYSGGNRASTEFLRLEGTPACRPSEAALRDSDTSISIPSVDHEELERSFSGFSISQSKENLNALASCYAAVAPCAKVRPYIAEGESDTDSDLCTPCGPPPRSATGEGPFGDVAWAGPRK
Summary of the method: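 Material: CHO cells expressing rat KCNQ2 potassium channel / Dosing: compound concentration-response series / Times: dye 90 min RT, compound 20 min RT / Technique: FluxOR thallium-flux fluorescence, kinetic imaging / Benchmarks: XE-991 control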

outcome, inactive:
Cc1cccc(C(=O)Nc2ccccc2C(=O)Nc2ccccc2)c1
Cc1cccc(C(=O)Nc2ccc(C(=O)Nc3ccccc3)cc2)c1
Cc1cccc(NC(=O)c2ccccc2NC(=O)c2ccccc2)c1
Cc1cccc(NC(=O)c2cccc(NC(=O)c3ccccc3)c2)c1
Cc1cccc(C(=O)Nc2cccc(C(=O)Nc3ccccc3)c2)c1
